In ChEMBL document CHEMBL4017529, “Rational Design of Selective Adenine-Based Scaffolds for Inactivation of Bacterial Histidine Kinases” (J Med Chem, 2017):
One block for each compound: values may come before it. Active and inactive are the calls of the source. No cut-off for these calls is given here.

Legend:
[1] = test system: Thermotoga maritima; experiment: Induction of Thermotoga maritima His-tagged HK853 expressed in Escherichia coli BL21(DE3)pLysS Rosetta aggregation at 100 uM after 30 mins by PAGE analysis
Procedure, shortened: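 Samples were run on 7.5% native-PAGE and silver stained. Aggregation was scored as loss of the dimeric HK853 band. NH125 served as positive aggregation control.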

[2] = target: T1, Heat shock protein HSP 90-alpha (Homo sapiens, UniProt P07900); experiment: Inhibition of full length human C-terminal His-tagged Hsp90 alpha expressed in Escherichia coli at […] by fluorescence polarization assay relative to control
[3] = test system: Thermotoga maritima; experiment: Induction of Thermotoga maritima His-tagged HK853 aggregation expressed in Escherichia coli BL21(DE3)pLysS Rosetta at >= […] after 30 mins by PAGE analysis
[4] = test system: Thermotoga maritima; experiment: Binding affinity to Thermotoga maritima His-tagged HK853 D411A mutant expressed in Escherichia coli BL21(DE3)pLysS Rosetta assessed as change in melting temperature at 1 mM by SYPRO orange dye based differential scanning fluorimetric analysis
[5] = test system: Thermotoga maritima; experiment: Binding affinity to wild type Thermotoga maritima His-tagged HK853 expressed in Escherichia coli BL21(DE3)pLysS Rosetta assessed as change in melting temperature at 1 mM by SYPRO orange dye based differential scanning fluorimetric analysis
Procedure, shortened: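 Wild-type HK853 at 2–5 µM final in reaction buffer, with SYPRO orange at 5x final. Compound was added at 1 mM final from a 25 mM DMSO stock; the control got DMSO alone. Reactions were 25 µL, made up on ice. Melt ran 20–95 °C at 1 °C min⁻¹ with HEX-filter fluorescence. Tm came from the melt curves, and ΔTm was taken against the control.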

[6] = Selectivity ratio of IC50 for human full length C-terminal His-tagged Hsp90 alpha expressed in Escherichia coli to IC50 for Thermotoga maritima His-tagged HK853 expressed in Escherichia coli BL21(DE3)pLysS Rosetta
[7] = test system: Thermotoga maritima; experiment: Inhibition of ATPgammaS-BODIPY binding to Thermotoga maritima His-tagged HK853 expressed in Escherichia coli BL21(DE3)pLysS Rosetta at […] preincubated for 30 mins prior to ATPgammaS-BODIPY addition measured after 1 hr by […] SDS-PAGE analysis
[8] = target: T1, Heat shock protein HSP 90-alpha; experiment: Inhibition of full length human C-terminal His-tagged Hsp90 alpha expressed in Escherichia coli by fluorescence polarization assay
[9] = test system: Thermotoga maritima; experiment: Induction of Thermotoga maritima His-tagged HK853 expressed in Escherichia coli BL21(DE3)pLysS Rosetta aggregation at […] after 30 mins by PAGE analysis
[10] = Inhibition of BODIPY-FL-ATPgammaS binding to Thermotoga maritima His-tagged HK853 expressed in Escherichia coli BL21(DE3)pLysS Rosetta preincubated for 30 mins followed by 1 hr incubation by SDS-PAGE in-gel fluorescence assay

SMILES: Nc1ncnc2c1ncn2CCN1CCOCC1
- Activity [1]: Active

SMILES: COc1ccc(OC)c(NC(=O)CSc2ncnc3[nH]cnc23)c1
- Activity [1]: Active

SMILES: CCCN(CCC)c1[nH]cnc2ncnc1-2
- ΔTm [4]: < 2 °C
- ΔTm [5]: 10 °C
- inhibition [2]: > 45%
- Ratio IC50 [6]: 10 to 2000

SMILES: CC1CC(Nc2ncnc3[nH]cnc23)CC(C)(C)C1 (centres undefined)
- Ratio IC50 [6]: 10 to 2000

SMILES: C=CC(=O)N1CCC[C@H](n2nc(-c3ccc(Oc4ccccc4)cc3)c3c(N)ncnc32)C1
- inhibition [7]: inactive

SMILES: Cn1cnc2c(N)nc(Cl)nc21
- IC50 [8]: > 1250 µM
- inhibition [2]: > 45%
- Activity [9]: inactive
- Ratio IC50 [6]: 10 to 2000

SMILES: Nc1ncnc2c1ncn2[C@@H]1O[C@H](COP(=O)(O)OP(=O)(O)O)[C@@H](O)[C@H]1O [ADENOSINE DIPHOSPHATE]
- ΔTm [4]: < 2 °C
- IC50 [10]: 2.4 µM
- ΔTm [5]: 10 °C

SMILES: CC[C@@H](Nc1ncnc2nc[nH]c12)c1nc2cccc(F)c2c(=O)n1-c1ccccc1
- inhibition [7]: inactive

SMILES: Nc1ncnc2c1ncn2[C@@H]1O[C@H](COP(=O)(O)OP(=O)(O)OP(=O)(O)O)[C@@H](O)[C@H]1O [ADENOSINE TRIPHOSPHATE]
- IC50 [10]: 27 µM

SMILES: Brc1ccc(CSc2[nH]cnc3ncnc2-3)cc1
- Activity [1]: Active

SMILES: Nc1nc(Cl)nc2c1ncn2[C@@H]1O[C@H](CO)[C@@H](O)[C@H]1O
- inhibition [2]: > 45%

SMILES: Cc1ccccc1OCn1cnc2c(N)ncnc21
- Activity [1]: Active

SMILES: C=CCSc1ncnc2[nH]cnc12
- Activity [1]: Active

SMILES: Clc1ccc(CSc2[nH]cnc3ncnc2-3)cc1
- Activity [1]: Active

SMILES: Nc1ncnc2c1ncn2[C@@H]1O[C@H](COP(=O)(O)O)[C@@H](O)[C@H]1O [ADENOSINE PHOSPHATE]
- IC50 [10]: 1030 µM

The remaining lines, values ahead:

- inhibition [2]: > 45%
SMILES: c1ccc(CCNc2ncnc3[nH]cnc23)cc1

- Activity [3]: inactive
SMILES: c1ccc(Nc2ncnc3[nH]cnc23)cc1

- Activity [1]: Active
SMILES: FC(F)(F)c1cccnc1N1CCN(c2[nH]cnc3ncnc2-3)CC1

- Activity [1]: Active
SMILES: Clc1c(CSc2ncnc3[nH]cnc23)ccc2c1OCO2

- Activity [1]: Active
SMILES: CC1CCN(c2ncnc3[nH]cnc23)CC1

- Activity [1]: Active
SMILES: Brc1cccc(CSc2ncnc3[nH]cnc23)c1

- Activity [1]: Active
SMILES: NS(=O)(=O)c1ccc(CCNc2ncnc3[nH]cnc23)cc1

- Activity [1]: Active
SMILES: c1ccc(N2CCN(c3ncnc4[nH]cnc34)CC2)nc1

- Activity [1]: Active
SMILES: c1ccc(CSc2ncnc3[nH]cnc23)cc1

- Activity [1]: Active
SMILES: Clc1ccccc1CSc1ncnc2[nH]cnc12

- Activity [1]: Active
SMILES: COc1ccccc1N1CCN(c2[nH]cnc3ncnc2-3)CC1
